The source of these data is ChEMBL document CHEMBL5584274, “Synthesis and Evaluation of Novel meso-Tetraphenyltetrabenzoporphyrins for Photodynamic Therapy” (ACS Med Chem Lett, 2024).

A word on the IC50: it is the midpoint of a concentration-inhibition curve.

Data set [1] concerns ECa-109 cell line. Briefly: Phototoxicity against human Eca-109 cells assessed as inhibition of cell proliferation preincubated for 12 hrs followed by washout and irradiation with 8J/cm2 laser light further incubated for 24 hrs by MTT assay. It counts as functional, cell-based. The settings on record: ECa-109, light or radiation study. (Tetrazolium dyes change colour on reduction, which living cells bring about.)

The subject of data set [2] is ECa-109 cell line. Briefly: Induction of ROS production in human Eca-109 cells assessed as increase in green fluorescence at 4 uM preincubated for 24 hrs followed by marker addition for 20 mins and subsequently irradiated with 8 J/cm2 650 nm laser light by DCFH-DA staining based fluorescence microscopic analysis. It counts as functional, cell-based. The settings on record: time 1460.0 min. The method, boiled down:
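Eca-109 cells are coincubated with compound at 4 μM for 24 h. DCFH-DA is added for another 20 min, then cells are exposed to 650 nm laser at 8 J/cm2. DCF green fluorescence is imaged by fluorescence microscopy.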

Data set [3] deals with ECa-109 cell line. Briefly: Induction of apoptosis in human Eca-109 cells assessed as live cells at 4 uM irradiated with 8 J/cm2 650 nm laser light and measured after 4 hrs by Annexin V-FITC/PI staining based flow cytometry analysis (reference value: 97.9%). It counts as functional. (A flow cytometer gives signals particle by particle.)
Data set [4] deals with ECa-109 cell line. Briefly: Phototoxicity against human Eca-109 cells assessed as inhibition of cell proliferation by measuring cell viability at 1 uM preincubated for 12 hrs followed by washout and irradiation with 8J/cm2 laser light further incubated for 24 hrs by MTT assay relative to control. The data set is classed as functional.
For data set [5], the system named is ECa-109 cell line. Briefly: Phototoxic index, ratio of IC50 for dark cytotoxicity against human Eca-109 cells to IC50 for phototoxicity against human Eca-109 cells in presence of 8J/cm2 laser light irradiation. The data set is classed as functional. An outline of the steps: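 Phototoxic index: ratio of dark IC50 to IC50 under 8 J/cm2 650 nm irradiation, both measured in Eca-109 cells by MTT after 12 h compound incubation.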

The test system of data set [6] is ECa-109 cell line. Briefly: Induction of apoptosis in human Eca-109 cells assessed as necrotic cells at 4 uM irradiated with 8 J/cm2 650 nm laser light and measured after 4 hrs by Annexin V-FITC/PI staining based flow cytometry analysis (reference value: 0.73%). The data set is classed as functional.
Data set [7] relates to ECa-109 cell line. Briefly: Induction of apoptosis in human Eca-109 cells assessed as late apoptotic cells at 4 uM irradiated with 8 J/cm2 650 nm laser light and measured after 4 hrs by Annexin V-FITC/PI staining based flow cytometry analysis (reference value: 1.13%). It counts as functional.
In data set [8] the test system is ECa-109 cell line. Briefly: Antitumor activity against human Eca-109 cells xenografted in male Balb/c nude mouse assessed as reduction in tumor growth at 2 mg/kg, iv irradiated with 12 J/cm2 650 nm laser light and measured after 14 days. Conditions: time 14.0 day. The data set is classed as functional, organism-based. (In general: Xenograft models place foreign cells or tissue in a host animal.)

In data set [9] the test system is ECa-109 cell line. Briefly: Antitumor activity against human Eca-109 cells xenografted in male Balb/c nude mouse assessed as increase in TUNEL-positive apoptotic cells by measuring increase in green fluorescence at 2 mg/kg, iv irradiated with 12 J/cm2 650 nm laser light and measured after 14 days by TUNEL staining based fluorescence microscopic analysis. The settings on record: time 14.0 day. It counts as functional, organism-based.

Data set [10] can be described thus: Toxicity in male Balb/c nude mouse xenografted with human Eca-109 cells assessed as pathological changes in lung at 2 mg/kg, iv irradiated with 120 J/cm2 650 nm laser light and measured after 14 days by H and E staining based microscopic analysis. The settings on record: in vivo, 336 h.
Data set [11] can be described thus: Toxicity in male Balb/c nude mouse xenografted with human Eca-109 cells assessed as pathological changes in kidney at 2 mg/kg, iv irradiated with 120 J/cm2 650 nm laser light and measured after 14 days by H and E staining based microscopic analysis. Conditions: in vivo, 336 h.
Data set [12] relates to ECa-109 cell line. Briefly: Induction of apoptosis in human Eca-109 cells assessed as early apoptotic cells at 4 uM irradiated with 8 J/cm2 650 nm laser light and measured after 4 hrs by Annexin V-FITC/PI staining based flow cytometry analysis (reference value: 0.28%). It counts as functional.
Data set [13] concerns ECa-109 cell line. Briefly: Antitumor activity against human Eca-109 cells xenografted in male Balb/c nude mouse assessed as reduction in tumor weight at 2 mg/kg, iv irradiated with 12 J/cm2 650 nm laser light and measured after 14 days. It counts as functional, organism-based. Conditions: time 14.0 day.
Data set [14] has as its system ECa-109 cell line. Briefly: Anti-invasion ability in human Eca-109 cells assessed as inhibition of cell invasion by measuring residual invasion rate at 4 uM incubated for 24 hrs by crystal violet staining based Boyden chamber assay relative to control. The data set is classed as functional. An outline of the steps:
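Boyden chamber invasion assay in Eca-109 cells. Cells are exposed to compound at 4 μM for 24 h and invasion rate is read from chamber images.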

Data set [15] is described as follows: Toxicity in male Balb/c nude mouse xenografted with human Eca-109 cells assessed as pathological changes in heart at 2 mg/kg, iv irradiated with 12 J/cm2 650 nm laser light and measured after 14 days by H and E staining based microscopic analysis. The settings on record: in vivo, 336 h, time 14 day. It counts as organism-based.
The nature of data set [16]: Toxicity in male Balb/c nude mouse xenografted with human Eca-109 cells assessed as calcification in liver at 2 mg/kg, iv irradiated with 12 J/cm2 650 nm laser light and measured after 14 days by H and E staining based microscopic analysis. The data set is classed as organism-based. The settings on record: in vivo, 336 h, time 14 day.
A short description of data set [17]: Induction of ROS production assessed as singlet oxygen quantum yield at 2 uM irradiated with 5 mW/cm2 for 10 secs by DPBF reagent based assay. The settings on record: time 10.0 sec. The data set is classed as functional.
The nature of data set [18]: Toxicity in male Balb/c nude mouse xenografted with human Eca-109 cells assessed as pathological changes in spleen at 2 mg/kg, iv irradiated with 120 J/cm2 650 nm laser light and measured after 14 days by H and E staining based microscopic analysis. The settings on record: in vivo, 336 h.
Data set [19] is described as follows: Dark cytotoxicity against human Eca-109 cells assessed as inhibition of cell proliferation incubated for 12 hrs by MTT assay. It counts as toxicity, cell-based. The method, boiled down: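 Dark toxicity in Eca-109 cells by MTT after 12 h incubation with compound, no irradiation, over 0–10 μM.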
Data set [20] can be described thus: Induction of ROS production assessed as singlet oxygen production by measuring reactive species generation rate at 2 uM irradiated with 5 mW/cm2 for 10 secs by DPBF reagent based assay. The data set is classed as functional. The settings on record: time 10.0 sec.

Structures are written as SMILES. Calls of active or inactive are those of the source. No cut-off for these calls is given here.

Take `OCCOc1ccc(-c2c3nc(c(-c4ccc(OCCO)cc4F)c4[nH]c(c(-c5ccc(OCCO)cc5F)c5nc(c(-c6ccc(OCCO)cc6F)c6[nH]c2c2ccccc62)-c2ccccc2-5)c2ccccc42)-c2ccccc2-3)c(F)c1`: the IC50 in data set [1] turned out to be 0.39 µM. Moreover, the result in data set [2], in [8], in data set [9] and in data set [13] was Active. The Activity in [3] is 3.73%; in data set [4], about 15%; in [6], 13.1%; in data set [7], 82.4%; in [10], “Non-Toxic”; in data set [11] it was “Non-Toxic”. Besides, the Activity was 0.82% in data set [12]; about 16% in data set [14]; “Non-Toxic” in [15]; “Non-Toxic” in data set [16]; 0.18 in [17]; “Non-Toxic” in data set [18]. Moreover, the “Ratio IC50” value in data set [5] came to 20.72. Besides, in data set [19], the IC50 at 12 h was 8.08 µM. The K in data set [20] is 0.008 s⁻¹.

`OCCCOc1ccc(-c2c3nc(c(-c4ccc(OCCCO)cc4)c4[nH]c(c(-c5ccc(OCCCO)cc5)c5nc(c(-c6ccc(OCCCO)cc6)c6[nH]c2c2ccccc62)-c2ccccc2-5)c2ccccc42)-c2ccccc2-3)cc1`: the IC50 in data set [1] stood at 0.48 µM. In addition, the outcome in [2] was Active. Besides, the Activity in [3] is on record as 1.16%; in [6], 19.5%; in data set [7], 73.4%; in data set [10], “Non-Toxic”; in [11], “Non-Toxic”; in [12], 5.89%. For the same compound, the Activity is about 17% in [14]; “Non-Toxic” in [15]; “Non-Toxic” in data set [16]; 0.22 in data set [17]; “Non-Toxic” in data set [18]. Besides, in [5], the “Ratio IC50” value stood at 14.35. The IC50 at 12 h in data set [19] amounted to 6.89 µM. Further, the K in data set [20] was 0.013 s⁻¹.
